Results taken from ChEMBL document CHEMBL2062417, “Biotinylated quercetin as an intrinsic photoaffinity proteomics probe for the identification of quercetin target proteins” (Bioorg Med Chem, 2011).
Activity calls are given as the source filed them. The calls are words filed in the database; no cut-off is given here.

How the values were obtained:
[1] = target: T1, Splicing factor 3B subunit 3 (Homo sapiens) (UniProt Q15393); test: Binding affinity to SF3B3 in human Jurkat cells at 150 uM followed by UV irradiation for 30 mins with Wood's glass filtered medium pressure mercury arc light after cell lysis measured after denaturing wash by SDS-PAGE based pull down assay
T1 sequence (whole entry): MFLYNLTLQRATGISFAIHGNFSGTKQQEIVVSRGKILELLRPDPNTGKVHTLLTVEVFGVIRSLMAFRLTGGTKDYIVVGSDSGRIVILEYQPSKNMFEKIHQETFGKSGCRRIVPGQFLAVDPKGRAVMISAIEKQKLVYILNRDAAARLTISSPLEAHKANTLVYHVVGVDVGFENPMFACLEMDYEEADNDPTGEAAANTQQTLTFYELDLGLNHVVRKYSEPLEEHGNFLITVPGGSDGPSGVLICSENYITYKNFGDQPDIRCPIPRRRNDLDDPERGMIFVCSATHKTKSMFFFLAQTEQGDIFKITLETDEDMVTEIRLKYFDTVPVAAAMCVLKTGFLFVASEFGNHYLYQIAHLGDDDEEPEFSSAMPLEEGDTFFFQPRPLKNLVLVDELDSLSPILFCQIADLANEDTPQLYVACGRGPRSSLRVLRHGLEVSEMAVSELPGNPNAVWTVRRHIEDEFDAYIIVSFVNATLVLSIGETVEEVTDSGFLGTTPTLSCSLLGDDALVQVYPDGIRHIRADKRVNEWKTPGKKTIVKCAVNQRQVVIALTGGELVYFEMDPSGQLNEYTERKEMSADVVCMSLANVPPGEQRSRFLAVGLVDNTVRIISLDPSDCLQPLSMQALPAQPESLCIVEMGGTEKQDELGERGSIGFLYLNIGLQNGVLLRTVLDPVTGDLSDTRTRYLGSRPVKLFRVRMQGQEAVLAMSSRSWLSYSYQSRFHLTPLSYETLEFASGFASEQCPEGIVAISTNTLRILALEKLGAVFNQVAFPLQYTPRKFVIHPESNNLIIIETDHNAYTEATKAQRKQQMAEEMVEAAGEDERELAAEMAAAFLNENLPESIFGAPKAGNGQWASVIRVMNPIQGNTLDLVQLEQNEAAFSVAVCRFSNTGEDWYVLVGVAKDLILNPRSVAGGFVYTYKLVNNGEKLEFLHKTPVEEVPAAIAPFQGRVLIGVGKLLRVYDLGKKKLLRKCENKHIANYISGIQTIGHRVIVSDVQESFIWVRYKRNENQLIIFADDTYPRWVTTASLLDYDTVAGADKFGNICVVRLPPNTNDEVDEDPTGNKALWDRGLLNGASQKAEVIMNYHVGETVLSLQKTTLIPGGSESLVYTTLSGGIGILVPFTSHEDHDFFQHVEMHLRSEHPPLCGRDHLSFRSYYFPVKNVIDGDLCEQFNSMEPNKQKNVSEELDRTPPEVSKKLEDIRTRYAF
Method in brief: (§1)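 Jurkat cells were grown in RPMI with 10% FBS (about 15×10^6 cells) and treated 2 h with 150 μM BioQ in 3% aqueous DMSO. They were heat-shocked at 43 °C for 30 min, recovered 1 h at 37 °C, and UV-irradiated (320–400 nm, peak 365 nm, 30 min, 4 °C) before or after sonication lysis. Streptavidin-agarose capture ran 1 h. Beads were washed ≥3× with lysis buffer or 2% SDS Tris pH 7.4, boiled, run on 12% SDS-PAGE and silver-stained.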

[2] = target: T2, Ubiquitin-like modifier-activating enzyme 1 (Homo sapiens) (UniProt P22314); test: Binding affinity to UBA1 in human Jurkat cells at 150 uM followed by UV irradiation for 30 mins with Wood's glass filtered medium pressure mercury arc light after cell lysis measured after denaturing wash by SDS-PAGE based pull down assay; method in brief: as §1
T2 sequence (whole entry): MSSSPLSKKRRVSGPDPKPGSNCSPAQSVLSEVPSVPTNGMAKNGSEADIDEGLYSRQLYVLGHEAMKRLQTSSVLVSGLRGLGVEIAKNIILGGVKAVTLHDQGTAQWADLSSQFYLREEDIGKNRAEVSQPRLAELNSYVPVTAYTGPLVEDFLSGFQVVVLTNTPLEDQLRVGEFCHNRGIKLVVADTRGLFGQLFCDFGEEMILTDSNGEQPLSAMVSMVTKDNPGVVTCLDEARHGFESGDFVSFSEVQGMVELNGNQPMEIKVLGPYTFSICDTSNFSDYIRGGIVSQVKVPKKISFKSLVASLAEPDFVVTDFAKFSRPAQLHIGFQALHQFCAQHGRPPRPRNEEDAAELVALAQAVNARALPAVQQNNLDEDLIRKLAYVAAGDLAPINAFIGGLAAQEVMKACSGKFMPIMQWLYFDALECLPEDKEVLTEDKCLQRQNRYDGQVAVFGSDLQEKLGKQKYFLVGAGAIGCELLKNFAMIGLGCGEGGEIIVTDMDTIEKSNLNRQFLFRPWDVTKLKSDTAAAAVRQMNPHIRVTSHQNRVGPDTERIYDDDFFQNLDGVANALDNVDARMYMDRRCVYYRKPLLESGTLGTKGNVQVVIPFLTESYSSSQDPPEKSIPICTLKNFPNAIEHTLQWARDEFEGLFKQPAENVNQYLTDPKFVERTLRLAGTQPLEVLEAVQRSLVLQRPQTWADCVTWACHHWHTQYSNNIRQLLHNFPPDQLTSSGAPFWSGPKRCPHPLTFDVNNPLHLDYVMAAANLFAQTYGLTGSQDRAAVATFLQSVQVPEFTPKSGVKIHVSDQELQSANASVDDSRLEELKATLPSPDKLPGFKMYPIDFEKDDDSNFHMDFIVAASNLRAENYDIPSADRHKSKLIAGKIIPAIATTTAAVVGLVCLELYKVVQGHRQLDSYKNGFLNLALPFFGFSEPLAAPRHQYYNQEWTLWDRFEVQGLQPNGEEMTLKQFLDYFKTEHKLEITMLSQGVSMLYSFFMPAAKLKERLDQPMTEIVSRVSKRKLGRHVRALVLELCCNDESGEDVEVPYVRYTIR

[3] = target: RuvB-like 2 (Homo sapiens) (UniProt Q9Y230); test: Binding affinity to RUVBL2 in human Jurkat cells at 150 uM followed by UV irradiation for 30 mins with Wood's glass filtered medium pressure mercury arc light prior to cell lysis measured after denaturing wash by SDS-PAGE based pull down assay; method in brief: as §1
RuvB-like 2 (Homo sapiens), sequence (Q9Y230 whole entry): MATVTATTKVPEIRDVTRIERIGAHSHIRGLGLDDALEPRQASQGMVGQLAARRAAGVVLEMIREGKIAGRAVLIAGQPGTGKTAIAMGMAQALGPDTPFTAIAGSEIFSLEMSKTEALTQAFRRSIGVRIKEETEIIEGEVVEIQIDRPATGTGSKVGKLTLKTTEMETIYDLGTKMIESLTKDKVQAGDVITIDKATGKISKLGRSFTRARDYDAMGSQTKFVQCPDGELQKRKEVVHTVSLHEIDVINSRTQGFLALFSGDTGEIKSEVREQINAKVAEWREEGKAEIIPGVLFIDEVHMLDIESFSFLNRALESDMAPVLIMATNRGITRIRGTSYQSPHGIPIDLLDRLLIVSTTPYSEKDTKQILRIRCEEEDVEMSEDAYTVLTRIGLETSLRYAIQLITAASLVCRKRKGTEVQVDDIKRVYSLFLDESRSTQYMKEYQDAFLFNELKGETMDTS

[4] = target: T1, Splicing factor 3B subunit 3 (Homo sapiens); test: Binding affinity to SF3B3 in human Jurkat cells at 150 uM followed by UV irradiation for 30 mins with Wood's glass filtered medium pressure mercury arc light prior to cell lysis measured after denaturing wash by LC-MS/MS based pull down assay
Method in brief: (§2)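 Silver-stained bands from cells irradiated before lysis were excised, destained, reduced with 10 mM DTT, alkylated with 50 mM iodoacetamide and digested with trypsin overnight. Peptides were extracted in 1% TFA/50% acetonitrile. Nano-C18 LC used a 2–50% acetonitrile gradient with 0.1% formic acid over 50 min at 260 nL/min, followed by MS/MS identification.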

[5] = target: ATP synthase F(1) complex subunit alpha, mitochondrial (Homo sapiens) (UniProt P25705); test: Binding affinity to ATP5A1 in human Jurkat cells at 150 uM followed by UV irradiation for 30 mins with Wood's glass filtered medium pressure mercury arc light prior to cell lysis measured after denaturing wash by LC-MS/MS based pull down assay; method in brief: as §2
ATP synthase F(1) complex subunit alpha, mitochondrial (Homo sapiens), sequence (P25705 whole entry, one chain of several): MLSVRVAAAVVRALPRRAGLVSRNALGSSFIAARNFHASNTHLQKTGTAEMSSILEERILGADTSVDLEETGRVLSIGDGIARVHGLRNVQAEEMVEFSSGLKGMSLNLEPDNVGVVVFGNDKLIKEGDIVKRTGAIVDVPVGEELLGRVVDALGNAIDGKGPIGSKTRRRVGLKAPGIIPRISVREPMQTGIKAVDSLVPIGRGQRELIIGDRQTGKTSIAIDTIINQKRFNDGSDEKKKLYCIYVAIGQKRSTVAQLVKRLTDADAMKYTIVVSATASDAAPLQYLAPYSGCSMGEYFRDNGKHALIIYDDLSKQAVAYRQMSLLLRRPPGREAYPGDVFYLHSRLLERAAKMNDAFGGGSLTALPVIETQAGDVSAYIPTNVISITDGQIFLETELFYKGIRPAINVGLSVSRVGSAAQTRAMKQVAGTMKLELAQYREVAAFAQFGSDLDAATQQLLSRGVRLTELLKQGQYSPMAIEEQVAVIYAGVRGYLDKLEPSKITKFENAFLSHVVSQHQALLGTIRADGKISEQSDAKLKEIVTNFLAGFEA

- Activity [1]: Active
- Activity [2]: Active
- Activity [3]: Active
- Activity [4]: Active
- Activity [5]: Active
Structure (SMILES): O=C(CCCC[C@@H]1SC[C@@H]2NC(=O)N[C@@H]21)NCCOCCOCCNC(=O)COc1cc(O)c2c(=O)c(O)c(-c3ccc(O)c(O)c3)oc2c1
